≈ marks a conversion by molar mass, not a printed value.
Tests used:
[1] = target: Epidermal growth factor receptor (Homo sapiens, UniProt P00533); test: Inhibition of recombinant human GST-tagged EGFR (668 to 1210 residues) expressed in baculovirus expression system using Poly(Glu,Tyr)4:1 as substrate after 1 hr by ELISA
[2] = target: Epidermal growth factor receptor (Homo sapiens, UniProt P00533, L858R/T790M); test: Inhibition of recombinant human GST-tagged EGFR L858R/T790M double mutant expressed in baculovirus expression system using Poly(Glu,Tyr)4:1 as substrate after 1 hr by ELISA
Homo sapiens [3] = organism: Homo sapiens; test: Selectivity ratio of IC50 for recombinant human GST-tagged EGFR (668 to 1210 residues) expressed in baculovirus expression system to IC50 for recombinant human GST-tagged EGFR L858R/T790M double mutant expressed in baculovirus expression system
Procedure, shortened: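 ELISA-based EGFR tyrosine kinase assay run on wild-type and L858R/T790M enzymes. IC50 values come from at least three independent determinations, reported as means ± SD. Selectivity is the wild-type IC50 divided by the L858R/T790M IC50.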

A-431 = test: Cytotoxicity against human A431 cells harboring wild type EGFR assessed as reduction in cell viability after 72 hrs by SRB assay; assay type: cell-based; conditions: A-431, 72 h
Procedure, shortened: (§1)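 Cell growth inhibition measured by sulforhodamine B colorimetric assay in H1975 (EGFR L858R/T790M) and A431 (overexpressed wild-type EGFR) cells; IC50 values are means ± SD of at least three independent determinations. Selectivity is taken as the A431:H1975 IC50 ratio.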

NCI-H1975 = test: Antiproliferative activity against human NCI-H1975 cells harboring EGFR L858R/T790M double mutant after 72 hrs by SRB assay; assay type: functional, cell-based; conditions: NCI-H1975, 72 h; procedure, shortened: as §1
[4] = Aqueous solubility in pH 7.4 PBS buffer by UV-Visible spectrophotometric method; assay type: physicochemical
Procedure, shortened: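 Solubility determined in 0.1 M PBS, pH 7.4, by UV-visible spectrophotometry.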

Homo sapiens [5] = organism: Homo sapiens; test: Selectivity index, ratio of IC50 for human A431 cells harboring wild type EGFR to IC50 for human NCI-H1975 cells harboring EGFR L858R/T790M double mutant; procedure, shortened: as §1

Sequence of Epidermal growth factor receptor (Homo sapiens, UniProt P00533) (P00533 whole entry, the tested form may be a part): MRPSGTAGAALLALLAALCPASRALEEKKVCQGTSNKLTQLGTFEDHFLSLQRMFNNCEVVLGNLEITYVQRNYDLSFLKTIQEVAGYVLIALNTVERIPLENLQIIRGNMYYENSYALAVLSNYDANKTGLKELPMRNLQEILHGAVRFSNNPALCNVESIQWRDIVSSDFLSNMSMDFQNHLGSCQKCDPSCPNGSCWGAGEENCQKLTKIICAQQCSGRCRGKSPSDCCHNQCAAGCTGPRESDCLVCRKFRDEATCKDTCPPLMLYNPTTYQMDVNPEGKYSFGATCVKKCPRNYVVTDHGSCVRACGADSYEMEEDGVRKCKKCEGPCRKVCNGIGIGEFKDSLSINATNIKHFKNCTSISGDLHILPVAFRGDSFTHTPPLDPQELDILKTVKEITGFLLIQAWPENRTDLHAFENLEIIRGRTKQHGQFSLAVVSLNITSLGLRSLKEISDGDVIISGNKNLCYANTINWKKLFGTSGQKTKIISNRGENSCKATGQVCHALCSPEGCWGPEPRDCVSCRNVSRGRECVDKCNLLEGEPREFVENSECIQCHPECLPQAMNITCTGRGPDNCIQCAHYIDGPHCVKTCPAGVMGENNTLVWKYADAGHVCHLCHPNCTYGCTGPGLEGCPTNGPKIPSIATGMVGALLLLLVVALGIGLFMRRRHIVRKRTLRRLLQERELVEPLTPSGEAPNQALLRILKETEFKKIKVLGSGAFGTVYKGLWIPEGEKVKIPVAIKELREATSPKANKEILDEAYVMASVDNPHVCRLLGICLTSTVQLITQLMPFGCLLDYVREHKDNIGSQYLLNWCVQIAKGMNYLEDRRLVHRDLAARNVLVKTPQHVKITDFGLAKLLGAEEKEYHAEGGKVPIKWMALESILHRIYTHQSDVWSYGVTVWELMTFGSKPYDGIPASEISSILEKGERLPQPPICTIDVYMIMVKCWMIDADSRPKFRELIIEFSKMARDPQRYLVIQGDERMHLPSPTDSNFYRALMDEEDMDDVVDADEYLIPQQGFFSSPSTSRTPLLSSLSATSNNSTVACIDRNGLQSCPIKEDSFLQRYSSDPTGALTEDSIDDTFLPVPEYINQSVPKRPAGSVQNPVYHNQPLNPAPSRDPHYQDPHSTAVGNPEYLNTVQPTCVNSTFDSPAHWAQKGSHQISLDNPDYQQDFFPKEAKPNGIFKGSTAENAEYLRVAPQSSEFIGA
Sequence of Epidermal growth factor receptor (Homo sapiens, UniProt P00533, L858R/T790M) (P00533 25-1210 T790M/L858R limits assumed): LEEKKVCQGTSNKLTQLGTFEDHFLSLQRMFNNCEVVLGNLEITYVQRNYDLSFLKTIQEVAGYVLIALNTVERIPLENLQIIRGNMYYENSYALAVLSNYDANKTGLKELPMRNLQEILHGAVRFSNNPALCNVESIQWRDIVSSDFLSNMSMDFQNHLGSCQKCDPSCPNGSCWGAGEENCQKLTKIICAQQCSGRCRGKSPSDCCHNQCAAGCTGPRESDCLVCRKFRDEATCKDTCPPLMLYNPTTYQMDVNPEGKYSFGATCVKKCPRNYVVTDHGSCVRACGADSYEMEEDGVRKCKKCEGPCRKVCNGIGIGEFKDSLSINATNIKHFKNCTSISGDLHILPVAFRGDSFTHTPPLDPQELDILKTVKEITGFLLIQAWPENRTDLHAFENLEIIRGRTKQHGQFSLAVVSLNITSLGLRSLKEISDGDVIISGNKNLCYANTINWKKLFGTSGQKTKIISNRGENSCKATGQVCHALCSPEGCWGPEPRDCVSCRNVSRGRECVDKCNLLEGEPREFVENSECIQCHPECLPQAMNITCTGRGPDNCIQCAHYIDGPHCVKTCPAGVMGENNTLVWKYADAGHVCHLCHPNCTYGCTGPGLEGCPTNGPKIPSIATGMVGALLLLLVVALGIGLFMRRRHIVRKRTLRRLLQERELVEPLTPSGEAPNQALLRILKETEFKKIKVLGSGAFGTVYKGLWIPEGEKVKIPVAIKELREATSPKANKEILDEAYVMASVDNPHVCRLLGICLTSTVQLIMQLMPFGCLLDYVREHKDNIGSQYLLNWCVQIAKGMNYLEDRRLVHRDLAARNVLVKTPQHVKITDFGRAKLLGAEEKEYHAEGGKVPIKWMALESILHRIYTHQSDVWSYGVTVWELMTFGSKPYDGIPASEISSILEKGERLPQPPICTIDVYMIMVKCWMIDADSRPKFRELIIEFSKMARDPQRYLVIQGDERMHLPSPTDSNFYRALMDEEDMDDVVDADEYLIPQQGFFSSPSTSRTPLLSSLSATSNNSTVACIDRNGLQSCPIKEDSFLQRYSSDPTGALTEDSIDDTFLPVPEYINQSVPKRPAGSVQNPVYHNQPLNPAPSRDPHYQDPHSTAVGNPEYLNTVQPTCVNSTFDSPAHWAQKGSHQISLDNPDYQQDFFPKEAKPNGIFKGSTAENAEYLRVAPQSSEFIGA

| SMILES | IC50 [1] [µM] | IC50 [2] [µM] | Ratio IC50 (Homo sapiens [3]) | IC50 (A-431) [µM] | IC50 (NCI-H1975) [µM] | solubility [4] [mg/mL] | Ratio IC50 (Homo sapiens [5]) |
| --- | --- | --- | --- | --- | --- | --- | --- |
| C=CC(=O)Nc1cccc(-n2c(=O)n(C)c(=O)c3cnc(Nc4ccc(N5CCOCC5)cc4OC)nc32)c1 | 0.341 | 0.07 | 4.9 | > 10 | > 10 | 0.061 (≈ 115 µM) |  |
| C=CC(=O)Nc1cccc(-n2c(=O)n(C(C)C)c(=O)c3cnc(Nc4ccc(N(C)CCN(C)C)cc4OC)nc32)c1 | 0.121 | 0.016 | 7.6 | 1.95 | 0.138 | 1.05 (≈ 1840 µM) | 14 |
| C=CC(=O)Nc1cccc(-n2c(=O)n(Cc3ccccc3)c(=O)c3cnc(Nc4ccc(N5CCC(N(C)C)CC5)cc4OC)nc32)c1 | 0.0012 | 0.0019 | 0.6 | 3.3 | 0.278 | 0.137 (≈ 212 µM) | 12 |
| C=CC(=O)Nc1cccc(-n2c(=O)n(C(C)C)c(=O)c3cnc(Nc4ccc(OCCN(C)C)cc4OC)nc32)c1 | 0.227 | 0.115 | 2 | 3.6 | 0.099 | 0.647 (≈ 1160 µM) | 36 |
| C=CC(=O)Nc1cccc(-n2c(=O)n(CCc3ccccc3)c(=O)c3cnc(Nc4ccc(N5CCC(N(C)C)CC5)cc4OC)nc32)c1 | 0.0007 | 0.001 | 0.7 | 2.04 | 0.189 | 0.099 (≈ 150 µM) | 11 |
| C=CC(=O)Nc1cccc(-n2c(=O)n(C)c(=O)c3cnc(Nc4ccc(N5CCN(C(C)=O)CC5)cc4OC)nc32)c1 | 0.18 | 0.046 | 3.9 | > 10 | > 10 | < 0.01 |  |
| C=CC(=O)Nc1cccc(-n2c(=O)n(C(C)C)c(=O)c3cnc(Nc4ccc(N5CCC(N(C)C)CC5)cc4OC)nc32)c1 | 0.02 | 0.0008 | 25 | > 10 | 0.05 | 0.176 (≈ 294 µM) |  |
| C=CC(=O)Nc1cccc(-n2c(=O)n(C)c(=O)c3cnc(Nc4ccc(N5CCSCC5)cc4OC)nc32)c1 | 0.314 | 0.091 | 3.5 | 8.37 | 0.573 | 0.045 (≈ 82.5 µM) | 15 |
| C=CC(=O)Nc1cccc(-n2c(=O)n(CCC)c(=O)c3cnc(Nc4ccc(N5CCC(N(C)C)CC5)cc4OC)nc32)c1 | 0.013 | 0.0004 | 33 | 4.13 | 0.06 | 0.184 (≈ 307 µM) | 69 |
| C=CC(=O)Nc1cccc(-n2c(=O)n(C(C)C)c(=O)c3cnc(Nc4ccc(N5CCN(C)CC5)c(C)c4)nc32)c1 | 0.034 | 0.001 | 34 | 0.954 | 0.024 | 0.28 (≈ 505 µM) | 40 |
| C=CC(=O)Nc1cccc(-n2c(=O)n(CC)c(=O)c3cnc(Nc4ccc(N5CCC(N(C)C)CC5)cc4OC)nc32)c1 | 0.111 | 0.0025 | 44 | > 10 | 0.175 | 0.229 (≈ 392 µM) |  |
| C=CC(=O)Nc1cccc(-n2c(=O)n(C(C)C)c(=O)c3cnc(Nc4ccc(N5CCN(C)CC5)c(OC)c4)nc32)c1 | 0.119 | 0.0068 | 18 | 1.05 | 0.037 | 0.309 (≈ 541 µM) | 28 |
| C=CC(=O)Nc1cccc(-n2c(=O)n(C)c(=O)c3cnc(Nc4ccc(N5CCC(N(C)C)CC5)cc4OC)nc32)c1 |  |  |  | 3.89 | 0.23 | 0.531 (≈ 931 µM) |  |
| C=CC(=O)Nc1cccc(-n2c(=O)n(C(C)C)c(=O)c3cnc(Nc4ccc(N5CCC(N6CCN(C)CC6)CC5)cc4OC)nc32)c1 | 0.24 | 0.014 | 17 | 1.39 | 0.154 | 0.121 (≈ 185 µM) | 9 |
| C=CC(=O)Nc1cccc(-n2c(=O)n(C)c(=O)c3cnc(Nc4ccccc4)nc32)c1 | 0.082 | 0.068 | 1.2 | > 10 | 9.26 | < 0.01 |  |
| C=CC(=O)Nc1cccc(Nc2nc(Nc3ccc(N4CCN(C(C)=O)CC4)cc3OC)ncc2C(F)(F)F)c1 [ROCILETINIB] |  |  |  | 0.641 | 0.031 |  |  |
| C=CC(=O)Nc1cccc(-n2c(=O)n(CCCc3ccccc3)c(=O)c3cnc(Nc4ccc(N5CCC(N(C)C)CC5)cc4OC)nc32)c1 | 0.0038 | 0.0014 | 2.7 | 1.46 | 0.358 | 0.104 (≈ 154 µM) | 4.1 |

— ChEMBL document CHEMBL4118273, “Design, Synthesis, and Biological Evaluation of Pyrimido[4,5- d]pyrimidine-2,4(1 H,3 H)-diones as Potent and Selective Epidermal Growth Factor Receptor (EGFR) Inhibitors against L858R/T790M Resistance Mutation” (J Med Chem, 2018)
